Measured values from ChEMBL document CHEMBL1158537, “Antibacterial activities of aminoglycoside antibiotics-derived cationic amphiphiles. Polyol-modified neomycin B-, kanamycin A-, amikacin-, and neamine-based amphiphiles with potent broad spectrum antibacterial activity” (2010).

What was measured:
Pseudomonas aeruginosa [1] = experiment: Antibacterial activity against Pseudomonas aeruginosa ATCC 27853 after 24 hrs by macrobroth dilution method; type: functional; conditions: ATCC 27853, 24 h
Procedure, shortened: (§1)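 Broth macrodilution was run following CLSI methodology against ATCC reference strains and clinical isolates from the Canadian Intensive Care Unit (CAN-ICU) study, with Gram-positive and Gram-negative organisms tested. The value is the minimum inhibitory concentration, reported in μg/mL.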

Escherichia coli [2] = experiment: Antibacterial activity against gentamicin-resistant Escherichia coli ATCC 6174 after 24 hrs by macrobroth dilution method; type: functional; conditions: ATCC 6174, 24 h
Procedure, shortened: (§2)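 Reference strains from the American Type Culture Collection were tested by broth macrodilution following CLSI methodology. The read-out was the minimum inhibitory concentration, reported in μg/mL. The same method was used for the Gram-positive and Gram-negative organisms.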

Klebsiella pneumoniae = experiment: Antibacterial activity against Klebsiella pneumoniae ATCC 13883 after 24 hrs by macrobroth dilution method; conditions: ATCC 13883, 24 h
Staphylococcus aureus [3] = experiment: Antibacterial activity against Staphylococcus aureus ATCC 29213 after 24 hrs by macrobroth dilution method; type: functional; conditions: ATCC 29213, 24 h; procedure, shortened: as §2
[4] = system: Staphylococcus epidermidis; experiment: Antibacterial activity against Staphylococcus epidermidis […] after 24 hrs by macrobroth dilution method; type: functional; procedure, shortened: as §1
Staphylococcus aureus [5] = experiment: Antibacterial activity against methicillin-resistant Staphylococcus aureus ATCC 33592 after 24 hrs by macrobroth dilution method; type: functional; conditions: ATCC 33592, 24 h; procedure, shortened: as §2
Streptococcus pneumoniae = experiment: Antibacterial activity against Streptococcus pneumoniae ATCC 49619 after 24 hrs by macrobroth dilution method; type: functional; conditions: ATCC 49619, 24 h; procedure, shortened: as §1
Escherichia coli [6] = experiment: Antibacterial activity against Escherichia coli CAN-ICU 63074 after 24 hrs by macrobroth dilution method; type: functional; conditions: CAN-ICU 63074, 24 h; procedure, shortened: as §1
[7] = system: Stenotrophomonas maltophilia; experiment: Antibacterial activity against Stenotrophomonas maltophilia CAN-ICU 62585 after 24 hrs by macrobroth dilution method; type: functional; conditions: CAN-ICU 62585, 24 h; procedure, shortened: as §1
[8] = system: Staphylococcus epidermidis; experiment: Antibacterial activity against methicillin-resistant Staphylococcus epidermidis ATCC 14990 after 24 hrs by macrobroth dilution method; type: functional; conditions: ATCC 14990, 24 h
Pseudomonas aeruginosa [9] = experiment: Antibacterial activity against Pseudomonas aeruginosa CAN-ICU 62308 after 24 hrs by macrobroth dilution method; type: functional; conditions: CAN-ICU 62308, 24 h; procedure, shortened: as §1
Escherichia coli [10] = experiment: Antibacterial activity against Escherichia coli ATCC 25922 after 24 hrs by macrobroth dilution method; type: functional; conditions: ATCC 25922, 24 h; procedure, shortened: as §2
Acinetobacter baumannii = experiment: Antibacterial activity against Acinetobacter baumannii CAN-ICU 63169 after 24 hrs by macrobroth dilution method; type: functional; conditions: CAN-ICU 63169, 24 h; procedure, shortened: as §1

NC[C@H]1OC(O[C@H]2[C@H](OCc3ccc(Cl)cc3)[C@@H](O[C@H]3O[C@H](COCc4ccc(Cl)cc4)[C@@H](OCc4ccc(Cl)cc4)[C@H](N)[C@H]3OCc3ccc(Cl)cc3)[C@H](N)C[C@@H]2N)[C@H](OCc2ccc(Cl)cc2)[C@@H](OCc2ccc(Cl)cc2)[C@@H]1OCc1ccc(Cl)cc1.O=C(O)C(F)(F)F (some centres undefined)
MIC (Pseudomonas aeruginosa [1]): > 128 µg/mL | MIC (Escherichia coli [2]): 128 µg/mL | MIC (Klebsiella pneumoniae): > 128 µg/mL | MIC (Staphylococcus aureus [3]): 32 µg/mL | MIC [4]: 32 µg/mL | MIC (Staphylococcus aureus [5]): 32 µg/mL | MIC (Streptococcus pneumoniae): 64 µg/mL | MIC (Escherichia coli [6]): 64 µg/mL | MIC [7]: > 128 µg/mL | MIC [8]: 16 µg/mL | MIC (Pseudomonas aeruginosa [9]): > 128 µg/mL | MIC (Escherichia coli [10]): 128 µg/mL | MIC (Acinetobacter baumannii): > 128 µg/mL

COC[C@H]1O[C@@H](O[C@@H]2[C@@H](OC)[C@H](N)C[C@H](N)[C@H]2O[C@H]2O[C@H](CN)[C@@H](OC)[C@H](OC)[C@H]2N)[C@H](OC)[C@@H]1O[C@H]1O[C@@H](CN)[C@@H](OC)[C@H](OC)[C@H]1N.O=C(O)C(F)(F)F
MIC (Pseudomonas aeruginosa [1]): > 256 µg/mL | MIC (Escherichia coli [2]): > 256 µg/mL | MIC (Klebsiella pneumoniae): > 256 µg/mL | MIC (Staphylococcus aureus [3]): > 256 µg/mL | MIC [4]: 256 µg/mL | MIC (Staphylococcus aureus [5]): > 256 µg/mL | MIC (Streptococcus pneumoniae): > 256 µg/mL | MIC (Escherichia coli [6]): > 256 µg/mL | MIC [7]: > 256 µg/mL | MIC [8]: > 256 µg/mL | MIC (Pseudomonas aeruginosa [9]): > 256 µg/mL | MIC (Escherichia coli [10]): > 256 µg/mL | MIC (Acinetobacter baumannii): > 256 µg/mL

CN(C)c1ccc(NC(=O)OC[C@H]2O[C@H](O[C@@H]3[C@@H](OC(=O)Nc4ccc(N(C)C)cc4)[C@H](O[C@H]4O[C@H](CN)[C@@H](OC(=O)Nc5ccc(N(C)C)cc5)[C@H](OC(=O)Nc5ccc(N(C)C)cc5)[C@H]4OC(=O)Nc4ccc(N(C)C)cc4)[C@@H](N)C[C@H]3N)[C@H](OC(=O)Nc3ccc(N(C)C)cc3)[C@@H](N)[C@@H]2OC(=O)Nc2ccc(N(C)C)cc2)cc1.O=C(O)C(F)(F)F
MIC (Pseudomonas aeruginosa [1]): > 256 µg/mL | MIC (Escherichia coli [2]): 256 µg/mL | MIC (Klebsiella pneumoniae): > 256 µg/mL | MIC (Staphylococcus aureus [3]): 16 µg/mL | MIC [4]: 16 µg/mL | MIC (Staphylococcus aureus [5]): 32 µg/mL | MIC (Streptococcus pneumoniae): > 256 µg/mL | MIC (Escherichia coli [6]): 256 µg/mL | MIC [7]: > 256 µg/mL | MIC [8]: 32 µg/mL | MIC (Pseudomonas aeruginosa [9]): 256 µg/mL | MIC (Escherichia coli [10]): 256 µg/mL | MIC (Acinetobacter baumannii): > 256 µg/mL
